From ChEMBL document CHEMBL1255409, “In vitro activity of ceftaroline against 623 diverse strains of anaerobic bacteria” (2010)
Values after ≈ are worked out from the molar mass of the structure shown.

Legend:
Format in all cases: functional
[1] = system: Clostridium citroniae; assay: Antimicrobial activity against Clostridium citroniae under anaerobic conditions after 44 hrs by CLSI-M11-47 protocol based agar dilution method; conditions: Enterocloster citroniae
Method in brief: (§1)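 Reference agar dilution per CLSI M11-A7 with plates made on test day. Clinical isolates were stored at −70°C in 20% skim milk, subcultured twice, and 48-h cell paste was suspended in brucella broth to 0.5 McFarland. About 10^5 CFU/spot was applied with a Steers replicator. Plates were incubated 44 h at 37°C anaerobically. MIC was the lowest concentration giving complete inhibition or marked growth reduction versus the drug-free control.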

[2] = system: Clostridium cadaveris; assay: Antimicrobial activity against Clostridium cadaveris under anaerobic conditions after 44 hrs by CLSI-M11-47 protocol based agar dilution method; method in brief: as §1
[3] = system: Anaerococcus prevotii; assay: Antimicrobial activity against Anaerococcus prevotii under anaerobic conditions after 44 hrs by CLSI-M11-47 protocol based agar dilution method; method in brief: as §1
[4] = system: Clostridium celerecrescens; assay: Antimicrobial activity against Clostridium celerecrescens under anaerobic conditions after 44 hrs by CLSI-M11-47 protocol based agar dilution method; conditions: Lacrimispora celerecrescens; method in brief: as §1
[5] = system: Prevotella bivia; assay: Antimicrobial activity against Prevotella bivia under anaerobic conditions after 44 hrs by CLSI-M11-47 protocol based agar dilution method
Method in brief: (§2)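 Clinical isolates were stored at −70°C in 20% skim milk and identified phenotypically or by partial 16S rRNA sequencing. Each strain was subcultured twice from frozen stock. Cell paste from 48-h cultures was suspended in brucella broth to a 0.5 McFarland standard. About 10^5 CFU per spot were applied by Steers replicator to agar dilution plates prepared on the day of testing. Plates were incubated 44 h at 37°C in an anaerobic chamber. MIC was taken as the lowest concentration giving complete inhibition or marked reduction of growth versus the drug-free control.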

[6] = system: Fusobacterium nucleatum; assay: Antimicrobial activity against Fusobacterium nucleatum under anaerobic conditions after 44 hrs by CLSI-M11-47 protocol based agar dilution method; method in brief: as §2
[7] = system: Prevotella nanceiensis; assay: Antimicrobial activity against Prevotella nanceiensis under anaerobic conditions after 44 hrs by CLSI-M11-47 protocol based agar dilution method; conditions: Hoylesella nanceiensis; method in brief: as §2
[8] = system: Prevotella tannerae; assay: Antimicrobial activity against Prevotella tannerae under anaerobic conditions after 44 hrs by CLSI-M11-47 protocol based agar dilution method; conditions: Alloprevotella tannerae; method in brief: as §2
[9] = system: Peptoniphilus asaccharolyticus; assay: Antimicrobial activity against Peptoniphilus asaccharolyticus under anaerobic conditions after 44 hrs by CLSI-M11-47 protocol based agar dilution method; method in brief: as §2
[10] = system: Clostridium paraputrificum; assay: Antimicrobial activity against Clostridium paraputrificum under anaerobic conditions after 44 hrs by CLSI-M11-47 protocol based agar dilution method; method in brief: as §1
[11] = system: Bacteroides thetaiotaomicron; assay: Antimicrobial activity against Bacteroides thetaiotaomicron under anaerobic conditions after 44 hrs by CLSI-M11-47 protocol based agar dilution method; method in brief: as §1
[12] = system: Paraclostridium bifermentans; assay: Antimicrobial activity against Clostridium bifermentans under anaerobic conditions after 44 hrs by CLSI-M11-47 protocol based agar dilution method; method in brief: as §1
[13] = system: Clostridium tertium; assay: Antimicrobial activity against Clostridium tertium under anaerobic conditions after 44 hrs by CLSI-M11-47 protocol based agar dilution method; method in brief: as §1
[14] = system: Gemella sanguinis; assay: Antimicrobial activity against Gemella sanguinis under anaerobic conditions after 44 hrs by CLSI-M11-47 protocol based agar dilution method; method in brief: as §2
[15] = system: Enterocloster clostridioformis; assay: Antimicrobial activity against Clostridium clostridioforme under anaerobic conditions after 44 hrs by CLSI-M11-47 protocol based agar dilution method; method in brief: as §1
[16] = system: Collinsella aerofaciens; assay: Antimicrobial activity against Colinsella aerofaciens under anaerobic conditions after 44 hrs by CLSI-M11-47 protocol based agar dilution method; method in brief: as §1
[17] = system: Lacticaseibacillus rhamnosus; assay: Antimicrobial activity against Lactobacillus rhamnosus under anaerobic conditions after 44 hrs by CLSI-M11-47 protocol based agar dilution method; method in brief: as §2
[18] = system: Eubacterium contortum; assay: Antimicrobial activity against Eubacterium contortum under anaerobic conditions after 44 hrs by CLSI-M11-47 protocol based agar dilution method; conditions: Faecalicatena contorta; method in brief: as §1
[19] = system: Bacteroides ovatus; assay: Antimicrobial activity against Bacteroides ovatus under anaerobic conditions after 44 hrs by CLSI-M11-47 protocol based agar dilution method; method in brief: as §1
[20] = system: Fusobacterium varium; assay: Antimicrobial activity against Fusobacterium varium under anaerobic conditions after 44 hrs by CLSI-M11-47 protocol based agar dilution method; method in brief: as §2
[21] = system: Finegoldia magna; assay: Antimicrobial activity against Finegoldia magna under anaerobic conditions after 44 hrs by CLSI-M11-47 protocol based agar dilution method; method in brief: as §1
[22] = system: Prevotella denticola; assay: Antimicrobial activity against Prevotella denticola under anaerobic conditions after 44 hrs by CLSI-M11-47 protocol based agar dilution method; method in brief: as §2
[23] = system: Gemella morbillorum; assay: Antimicrobial activity against Gemella morbillorum under anaerobic conditions after 44 hrs by CLSI-M11-47 protocol based agar dilution method; method in brief: as §2
[24] = system: Eggerthella lenta; assay: Antimicrobial activity against Eggerthella lenta under anaerobic conditions after 44 hrs by CLSI-M11-47 protocol based agar dilution method; method in brief: as §1
[25] = system: Atopobium parvulum; assay: Antimicrobial activity against Atopobium parvulum under anaerobic conditions after 44 hrs by CLSI-M11-47 protocol based agar dilution method; conditions: Lancefieldella parvula; method in brief: as §1
[26] = system: Paeniclostridium sordellii; assay: Antimicrobial activity against Clostridium sordellii under anaerobic conditions after 44 hrs by CLSI-M11-47 protocol based agar dilution method; conditions: Paraclostridium sordellii; method in brief: as §1
[27] = system: Prevotella corporis; assay: Antimicrobial activity against Prevotella corporis under anaerobic conditions after 44 hrs by CLSI-M11-47 protocol based agar dilution method; method in brief: as §2
[28] = system: Clostridium subterminale; assay: Antimicrobial activity against Clostridium subterminale under anaerobic conditions after 44 hrs by CLSI-M11-47 protocol based agar dilution method; method in brief: as §1
[29] = system: Porphyromonas asaccharolytica; assay: Antimicrobial activity against Porphyromonas asaccharolyticus under anaerobic conditions after 44 hrs by CLSI-M11-47 protocol based agar dilution method; method in brief: as §2
[30] = system: Slackia exigua; assay: Antimicrobial activity against Slackia exigua under anaerobic conditions after 44 hrs by CLSI-M11-47 protocol based agar dilution method; method in brief: as §2
[31] = system: Porphyromonas somerae; assay: Antimicrobial activity against Porphyromonas somerae under anaerobic conditions after 44 hrs by CLSI-M11-47 protocol based agar dilution method; method in brief: as §2
[32] = system: Peptostreptococcus stomatis; assay: Antimicrobial activity against Peptostreptococcus stomatis under anaerobic conditions after 44 hrs by CLSI-M11-47 protocol based agar dilution method; method in brief: as §2

## Cc1ncc([N+](=O)[O-])n1CCO [METRONIDAZOLE]
[1]
  MIC50: 0.06 µg/mL (≈ 0.351 µM)
  MIC90: 0.25 µg/mL (≈ 1.46 µM)
[2]
  MIC50: 0.5 µg/mL (≈ 2.92 µM)
  MIC90: 4 µg/mL (≈ 23.4 µM)
[3]
  MIC50: 1 µg/mL (≈ 5.84 µM)
  MIC90: 2 µg/mL (≈ 11.7 µM)
[4]
  MIC50: 0.5 µg/mL (≈ 2.92 µM)
  MIC90: 4 µg/mL (≈ 23.4 µM)
[5]
  MIC50: 1 µg/mL (≈ 5.84 µM)
  MIC90: 2 µg/mL (≈ 11.7 µM)
[6]
  MIC50: ≤ 0.03 µg/mL
  MIC90: 0.25 µg/mL (≈ 1.46 µM)
[7]
  MIC50: 0.5 µg/mL (≈ 2.92 µM)
  MIC90: 2 µg/mL (≈ 11.7 µM)
[8]
  MIC50: 0.5 µg/mL (≈ 2.92 µM)
  MIC90: 2 µg/mL (≈ 11.7 µM)
[9]
  MIC50: 1 µg/mL (≈ 5.84 µM)
  MIC90: 1 µg/mL (≈ 5.84 µM)
[10]
  MIC50: 0.5 µg/mL (≈ 2.92 µM)
  MIC90: 4 µg/mL (≈ 23.4 µM)
[11]
  MIC50: 1 µg/mL (≈ 5.84 µM)
  MIC90: 1 µg/mL (≈ 5.84 µM)
[12]
  MIC50: 0.5 µg/mL (≈ 2.92 µM)
  MIC90: 4 µg/mL (≈ 23.4 µM)
[13]
  MIC50: 0.5 µg/mL (≈ 2.92 µM)
  MIC90: 4 µg/mL (≈ 23.4 µM)
[14]
  MIC50: 1 µg/mL (≈ 5.84 µM)
  MIC90: 4 µg/mL (≈ 23.4 µM)
[15]
  MIC50: 0.06 µg/mL (≈ 0.351 µM)
  MIC90: 0.25 µg/mL (≈ 1.46 µM)
[16]
  MIC50: 0.5 µg/mL (≈ 2.92 µM)
  MIC90: 1 µg/mL (≈ 5.84 µM)
[17]
  MIC50: > 64 µg/mL
  MIC90: > 64 µg/mL
[18]
  MIC50: 0.5 µg/mL (≈ 2.92 µM)
  MIC90: 1 µg/mL (≈ 5.84 µM)
[19]
  MIC50: 1 µg/mL (≈ 5.84 µM)
  MIC90: 2 µg/mL (≈ 11.7 µM)
[20]
  MIC50: 0.25 µg/mL (≈ 1.46 µM)
  MIC90: 0.5 µg/mL (≈ 2.92 µM)
[21]
  MIC50: 0.5 µg/mL (≈ 2.92 µM)
  MIC90: 1 µg/mL (≈ 5.84 µM)
[22]
  MIC50: 0.5 µg/mL (≈ 2.92 µM)
  MIC90: 2 µg/mL (≈ 11.7 µM)
[23]
  MIC50: 1 µg/mL (≈ 5.84 µM)
  MIC90: 4 µg/mL (≈ 23.4 µM)
[24]
  MIC50: 1 µg/mL (≈ 5.84 µM)
  MIC90: 1 µg/mL (≈ 5.84 µM)
[25]
  MIC50: 0.5 µg/mL (≈ 2.92 µM)
  MIC90: 1 µg/mL (≈ 5.84 µM)
[26]
  MIC50: 0.5 µg/mL (≈ 2.92 µM)
  MIC90: 4 µg/mL (≈ 23.4 µM)
[27]
  MIC50: 0.5 µg/mL (≈ 2.92 µM)
  MIC90: 2 µg/mL (≈ 11.7 µM)
[28]
  MIC50: 0.5 µg/mL (≈ 2.92 µM)
  MIC90: 4 µg/mL (≈ 23.4 µM)
[29]
  MIC50: 0.06 µg/mL (≈ 0.351 µM)
  MIC90: 0.125 µg/mL (≈ 0.73 µM)
[30]
  MIC50: 0.5 µg/mL (≈ 2.92 µM)
  MIC90: 1 µg/mL (≈ 5.84 µM)
[31]
  MIC50: 0.5 µg/mL (≈ 2.92 µM)
  MIC90: 0.5 µg/mL (≈ 2.92 µM)
[32]
  MIC50: 0.5 µg/mL (≈ 2.92 µM)
  MIC90: 1 µg/mL (≈ 5.84 µM)
